Granule exo inh – lytic granule exocytosis inhibition | TALL-104 LAMP-1 surface exposure, flow cytometry; cells stimulated with thapsigargin and PMA | inhibition, % at 10 µM | 360,000 tested, 0.66% active;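 active means inhibition above about 55%, limit read from the data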
ASAP1 inh – blocks human ASAP1-stimulated Arf1 GTP hydrolysis; inhibition, % at 16.5 µM; 360,000 tested, 0.19% active; AID 624377; Q9ULH1; GDP FP detection; in the data active means inhibition above about 25%
Target sequence (Q9ULH1 325-724 limits assumed): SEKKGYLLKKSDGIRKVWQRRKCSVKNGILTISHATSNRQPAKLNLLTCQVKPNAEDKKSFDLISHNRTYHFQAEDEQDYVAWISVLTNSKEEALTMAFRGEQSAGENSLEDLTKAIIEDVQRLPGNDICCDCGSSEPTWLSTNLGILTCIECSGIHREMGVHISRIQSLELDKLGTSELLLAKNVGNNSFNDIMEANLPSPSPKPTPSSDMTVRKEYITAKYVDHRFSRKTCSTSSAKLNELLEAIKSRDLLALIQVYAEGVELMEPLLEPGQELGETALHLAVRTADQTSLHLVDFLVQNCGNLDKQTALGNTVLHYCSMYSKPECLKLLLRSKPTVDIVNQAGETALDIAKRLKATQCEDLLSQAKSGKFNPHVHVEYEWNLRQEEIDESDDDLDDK
V-ATPase pHluor – yeast V-ATPase proton transport regulation by pHLuorin; S. cerevisiae, pHLuorin cytosolic pH fluorescence; 350,000 tested, 0.37% active; response, % at 10 µM; in the data active means response mostly above about 7.3%, no sharp cut-off; inactive means mostly below about 5.4%; further: actives read high
CendR NRP1 mod – modulators of CendR peptide binding to human neuropilin-1 | inhibition, % at 25 µM | FAM-RPARPAR peptide binding to NRP-1, fluorescence polarization | 360,000 tested, 0.85% active;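 active means inhibition or corrected inhibition above about 18%, plus a signal ratio from 0.5 to 1.5, limit read from the data, passing the limit was not always enough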
ARFGAP1 inhibitor – rat ARFGAP1 inhibition; Q62848; Arfgap1-stimulated ARF1 GTP hydrolysis, GDP FP detection; inhibition, % at 16.5 µM; 360,000 tested, 0.26% active; AID 651572;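 active means inhibition above a per-plate limit, mean inhibition of low control wells plus 3 SD, cut at about 25% in these data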
Target sequence (Q62848 1-136 limits assumed): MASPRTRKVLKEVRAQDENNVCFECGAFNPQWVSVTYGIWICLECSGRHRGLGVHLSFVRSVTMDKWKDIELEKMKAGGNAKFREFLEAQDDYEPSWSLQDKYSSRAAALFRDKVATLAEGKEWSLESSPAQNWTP
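Replicates: Single well per compound | Assay system: Truncated rat Arfgap1 GAP domain | Control set: No-Arfgap1 wells (100%) versus DMSO full-reaction wells (0%) | Times: Enzyme reaction 120 min at 25 °C after 20 min preincubation | Reagent: Human ARF1(Δ1-17)-GTP substrate | Measured by: Tracer-displacement fluorescence polarization with EDTA stop, 620/688 nm | Measure: Percent inhibition of Arfgap1-stimulated GTP hydrolysis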
ARFGAP1 inh conf – rat ARFGAP1 inhibition, confirmed | 890 tested, 30% active | shares compounds with ARFGAP1 inhibitor | inhibition, % at 16.5 µM | ARFGAP1-stimulated ARF1 GTP hydrolysis, GDP tracer FP | AID 651608;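 active means average inhibition over triplicates above the hit cutoff set in the earlier primary screen, cut at about 25% in these data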
Of the large screens only hits and unclear results are named; the others gave an inactive call (follow-up assays come after a bar, where shown). The list is not random: actives were taken first. Their share in the collection is about 2.2%.

Cn1c(SCC(=O)N2CC(=O)Nc3ccccc32)nnc1C(F)(F)F	none
O=C(COC(=O)c1ccc(Br)cc1)NC(=O)NCc1ccccc1	none
O=c1c(C(c2ccc(F)cc2)c2c(O)nc3n(c2=O)CCS3)c(O)nc2n1CCS2	ARFGAP1 inhibitor 26 | ARFGAP1 inh conf inactive
CC(=O)Nc1ccc(-c2csc(NC(=O)Cc3cccc(F)c3)n2)cc1	ARFGAP1 inhibitor 31 | ARFGAP1 inh conf inactive
CCOC(=O)Cc1csc(N/C(=N/S(=O)(=O)c2ccc(F)cc2F)c2ccccc2)n1	ARFGAP1 inhibitor active | ARFGAP1 inh conf inactive
CCOC(=O)CN1C(=O)N(c2ccc(OC)cc2)[C@H]2CC3c4ccccc4C[C@]3(C)[C@@H](C(=O)N(C)C3CCCCC3)C[C@H]21 (some centres undefined)	none (no result: Granule exo inh, V-ATPase pHluor, CendR NRP1 mod)
CCCCn1c(N)c(N(CCOC)C(=O)c2c(C)noc2C)c(=O)[nH]c1=O	ARFGAP1 inhibitor 25 | ARFGAP1 inh conf inactive
Cc1ccc(-c2[nH]ncc2CN2CCN(C(=O)c3cccs3)CC2)cc1C	none
COc1ccc(C(c2oc(CO)cc(=O)c2O)c2oc(CO)cc(=O)c2O)cc1OC	ARFGAP1 inhibitor 27 | ARFGAP1 inh conf inactive
CC(C)(CNC(=O)c1ccc(S(=O)(=O)Nc2ccc(Cl)cc2)cc1)N1CCOCC1	none
CC(=O)c1cccc(NC(=O)c2cccc3c(-c4cnn(C)c4)coc23)c1	ARFGAP1 inhibitor 28 (no result: V-ATPase pHluor) | ARFGAP1 inh conf 25
COc1ccc(OC)c(/C=C2\Oc3cc(OCC(=O)N4CCC(C(=O)O)CC4)ccc3C2=O)c1	ARFGAP1 inhibitor 42 | ARFGAP1 inh conf 48
Cc1ccc(-n2c(O)c(C=Nc3ccc4c(c3)OCO4)c3ccccc3c2=O)cc1C	none
CC(=O)NC(CC(=O)N(Cc1ccccc1)c1cccc(C)c1)c1ccccc1 (centres undefined)	none
COc1ccccc1CNC1CCN(Cc2ccccc2)CC1	none
COC(=O)c1cc2c(c3c4cc(OC)ccc4n(S(=O)(=O)c4ccc(OC)cc4)c13)C(=O)N(Cc1ccccc1)C2	none (no result: Granule exo inh, V-ATPase pHluor, CendR NRP1 mod)
Cc1ccc(NC(=O)C(C)N=C2NS(=O)(=O)c3ccccc32)cc1F (centres undefined)	CendR NRP1 mod 21, ARFGAP1 inhibitor 38 | ARFGAP1 inh conf inactive
O=C(CCc1ccccc1)Nc1ccc(NC(=O)c2ccco2)cc1	none
Cc1cc(NC(=O)NC(=O)c2ccccc2NC(=O)CN(C)C)ccc1Oc1ncc(Br)cn1	ARFGAP1 inhibitor 31 | ARFGAP1 inh conf inactive
COC(=O)C[C@H]1c2cc(C(F)(F)F)ccc2S(=O)(=O)N1C1CCCCC1	none
COc1ccccc1CNC(=O)CSc1nc(N)c(C#N)c(-c2cccs2)c1C#N	ARFGAP1 inhibitor 42 | ARFGAP1 inh conf 30
c1ccc2c(N3CCCCC3)ncnc2c1	ARFGAP1 inhibitor 27 | ARFGAP1 inh conf inactive
O=C(NCc1csc(-c2cccs2)n1)Nc1cccc(Cl)c1	ARFGAP1 inhibitor 26 | ARFGAP1 inh conf inactive
COc1ccccc1C(=O)OCC(=O)NC(=O)NC1CCCC1	none (no result: V-ATPase pHluor)
Cc1cccc(NC(=O)CCN2CCC(C)CC2)c1	ARFGAP1 inhibitor 27 | ARFGAP1 inh conf inactive
Nc1ncnc2c1C(c1ccccc1)c1c(ccc3ccccc13)O2 (centres undefined)	none
Cc1nnc(N2CCCC(C(=O)NCc3ccccc3F)C2)c2nn(-c3ccccc3)c(C)c12 (centres undefined)	none
CCCOc1ccc(C(=O)OCCN2CCCCC2)c(O)c1	none
CC(C)N(Cc1nc(-c2ccc(Cl)cc2)no1)Cc1nccn1C	ARFGAP1 inhibitor 25 | ARFGAP1 inh conf inactive
COc1ccc(C2CC(=O)C(c3cccc(F)c3)=CN2Cc2ccccc2)cc1 (centres undefined)	none (no result: Granule exo inh, V-ATPase pHluor, CendR NRP1 mod)
CCN(c1ccccc1)S(=O)(=O)c1ccc(OC)c(NC(=O)Cc2ccc(F)cc2)c1	none
FC(F)(F)c1cccc(-c2cncc(N3CCN(CCN4CCCC4)CC3)n2)c1	none (no result: V-ATPase pHluor)
Cc1nn(Cc2ccc(C(=O)Nc3ccc(C(=O)OC(C)C)cc3)o2)c(C)c1Cl	ARFGAP1 inhibitor 26 | ARFGAP1 inh conf 27
Cc1ccc2nc(SCC(=O)c3ccccc3)nc(=O)n2c1	ARFGAP1 inhibitor 37 | ARFGAP1 inh conf 47
CS(=O)(=O)N1CCCC(C(=O)NCc2ccc(F)cc2)C1 (centres undefined)	ARFGAP1 inhibitor 27 | ARFGAP1 inh conf inactive
COc1ccc(/C=C2\Oc3cc(OCC(=O)N4CCC[C@H]4C(=O)O)ccc3C2=O)c(OC)c1OC	ARFGAP1 inhibitor 26 | ARFGAP1 inh conf inactive
Cc1[nH]c2ccccc2c1CC(=O)Nc1ccc(Nc2ccccc2)cc1	ARFGAP1 inhibitor 29 (no result: Granule exo inh, V-ATPase pHluor, CendR NRP1 mod) | ARFGAP1 inh conf 25
Cc1nc2ccccc2cc1C(=O)N/N=C/c1cccc([N+](=O)[O-])c1	ARFGAP1 inhibitor 25 | ARFGAP1 inh conf inactive
CCOc1cc(/C=C2\SC(=N)N(c3nccs3)C2=O)ccc1OCCN1CCOCC1	ARFGAP1 inhibitor 39 | ARFGAP1 inh conf 43
CC(C)(C)S(=O)(=O)N1Cc2cc(CO)ccc2[C@H]1CCO	none (no result: Granule exo inh, V-ATPase pHluor, CendR NRP1 mod)
CN(CC(=O)NCC1CCCO1)S(=O)(=O)c1ccc2ccccc2c1 (centres undefined)	ARFGAP1 inhibitor 32 | ARFGAP1 inh conf inactive
Cc1cccc(/C=C/c2nc3ccccc3c(=O)[nH]2)c1	none
c1ccc(CNc2nc(-c3cccnc3)nc3ccccc23)cc1	none
COc1ccc(C2=NS(=O)(=O)N(C)C(C(=O)NC3CCCC3)=C2)cc1	none
CC(=O)Oc1ccc(N2C(=O)C3C4C=CC(CO)(O4)C3C2=O)cc1 (centres undefined)	none
CCOc1ccc(-c2[nH]ncc2-c2ccccc2)c(O)c1	ARFGAP1 inhibitor 25 | ARFGAP1 inh conf inactive
C[C@@H]1CN([C@H](C)CO)S(=O)(=O)c2ccc(Br)cc2O[C@H]1CN(C)CC1CCOCC1	none (no result: Granule exo inh, V-ATPase pHluor, CendR NRP1 mod)
Cc1ccc(S(=O)(=O)c2c(N)n(CCCN(C)C)c3nc4ccccc4nc23)cc1	none
Cn1cc(-c2coc3c(C(=O)Nc4ccccc4)cccc23)cn1	none (no result: V-ATPase pHluor)
Cc1ccc2nc(Nc3nc(CSc4nc5ccccc5s4)cc(=O)[nH]3)nc(C)c2c1	ARFGAP1 inhibitor 25 | ARFGAP1 inh conf inactive
CCCCN(C)Cc1cc(=O)oc2ccc3ccccc3c12	none
CN(C)C(CNC(=O)C1CCN(S(=O)(=O)c2cc(Cl)ccc2Cl)CC1)Cc1ccccc1 (centres undefined)	none
NS(=O)(=O)c1ccc(Nc2ccc3cc(S(=O)(=O)N4CCCCC4)ccc3n2)cc1	ARFGAP1 inhibitor 47 | ARFGAP1 inh conf 52
NC1=NC[C@H](Cc2ccccc2)N1CCc1cc(C(F)(F)F)cc(C(F)(F)F)c1	ARFGAP1 inhibitor 25 | ARFGAP1 inh conf inactive
Fc1ccc(C2=Nc3cccc4cccc(c34)N2)cc1	none
Cc1ccc(-c2[nH]nc(N)c2N=Nc2cccc(Cl)c2C)cc1	none
CCC[C@@H]1CCCO[C@@](C(=O)NCCN2CCOCC2)(C(F)(F)F)C1	ARFGAP1 inhibitor 31 | ARFGAP1 inh conf inactive

High-throughput results: PubChem BioAssay, several laboratories
